# Source: PubChem BioAssay
# Active and inactive are the calls of the source.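 How the source made its calls, unless noted: active means GFP response above 150% of the DMSO level; inconclusive means fewer than 70 events counted for a yeast strain; inactive means the rest.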
# What was measured:
# [1] = hit retest on RPL19A-GFP reporter strain – cell-based, S. cerevisiae, flow cytometry, cherry picks, mother/daughter gates, confirmation (AID 2270;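 active means GFP response below 50% of the DMSO control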); details: 3 h, at 10 µM, stronger effect = lower value, 100 = same GFP as DMSO wells
# [2] = yeast TOR pathway reporter LAP4-GFP change – cell-based, cherry picks, flow cytometry, mother/daughter gates, confirmation (AID 2271;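 active means GFP response above 150% of the DMSO control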;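 further: ratio of sample to DMSO plate mean so 100% equals DMSO level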); details: S. cerevisiae LAP4-GFP strain, 3 h, at 10 µM, stronger effect = higher value, 100 means same as DMSO control
# Procedure, shortened: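 System – GFP-fusion yeast strain · Amount – 0.2 OD600 cells · Buffer or medium – SC growth medium · Dosing – single test-compound dose, 10 µM final · Schedule – 3 h treatment at 30 °C with rotation · Detection – GFP by flow cytometry · Read-out – per-gate (all, mother, daughter) GFP response vs DMSO · Benchmarks – positive rapamycin (400 ng/mL), negative DMSO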
# [3] = TOR pathway reporter MEP2-GFP, retest of hits – S. cerevisiae, flow cytometry GFP, cherry picks, confirmation (AID 2272;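 active means GFP response above 150% of the DMSO control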;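 further: ratio of well signal to plate DMSO mean so 100% equals DMSO level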); details: S. cerevisiae MEP2-GFP strain, 3 h, at 10 µM, stronger effect = higher value
# [4] = yeast AGP1-GFP fluorescence change, single-dose – cell-based, flow cytometry, S. cerevisiae, cherry picks, confirmation (AID 2273);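 further: median GFP channel fluorescence over the whole cell population gate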; details: S. cerevisiae AGP1-GFP strain, 3 h, at 10 µM
# [5] = TOR pathway CIT2 reporter hit retest – S. cerevisiae, GFP fusion, cherry picks, mother/daughter gates, confirmation (AID 2274); details: S. cerevisiae CIT2-GFP strain, flow cytometry, 3 h, at 10 µM, stronger effect = higher value
# [6] = measured here: daughter cell gate
# [7] = measured here: mother cell gate
# [8] = measured here: daughter cell gate response
# [9] = measured here: mother cell gate response
Compound,GFP response vs DMSO [1],"GFP response vs DMSO [1, 6] [%]","GFP response vs DMSO [1, 7] [%]",GFP response relative to DMSO [2],"GFP response relative to DMSO [2, 8] [%]","GFP response relative to DMSO [2, 9] [%]",GFP response vs DMSO [3],"GFP response, % of DMSO [4]","GFP response, % of DMSO [5]","GFP response, % of DMSO [5, 6] [%]","GFP response, % of DMSO [5, 7] [%]"
COc1ccc(/C=N/NC(=O)C2(C)NC(C)(C)Cc3ccccc32)cc1 (stereo not drawn),94.4% (inactive),94.9,95.3,96.7% (inactive),97.6,96.1,96.2% (inactive),99.7% (inactive),99.7% (inactive),99.1,98.5
COc1cc(/C=C2\C(=O)ON=C2c2ccccc2)cc(Br)c1O,92.7% (inactive),95.6,88.3,114% (inactive),113,115,99.3% (inactive),92.7% (inactive),94.4% (inactive),95.8,89.3
COc1cc(/C=C2/C(=O)ON=C2c2ccccc2)ccc1O,105% (inactive),108,100,105% (inactive),108,102,121% (inactive),107% (inactive),125% (inactive),132,112
C=CCn1c(=N)c(C#N)cc2c(=O)n3ccccc3nc21,98% (inactive),95.4,93,99.2% (inactive),99.2,98.3,105% (inactive),100% (inactive),101% (inactive),97.2,87.8
O=C(Oc1oc(-c2ccco2)nc1C=Nc1ccccc1)c1ccoc1,99.6% (inactive),99.8,96.9,198% (active),172,198,108% (inactive),98.2% (inactive),98.6% (inactive),103,91.5
CS(=O)(=O)Nc1ccc(C2=NN(S(C)(=O)=O)C(c3ccccc3)C2)cc1 (stereo not drawn),98.7% (inactive),98.1,98.6,133% (inactive),138,129,157% (inactive),115% (inactive),114% (inactive),112,114
CCOc1ccc(C(=O)/C=C/c2ccc(SC)cc2)cc1,98% (inactive),100,96.8,102% (inactive),99.1,103,101% (inactive),102% (inactive),100% (inactive),99.2,80.9
O=C(COC(=O)c1ccc(NS(=O)(=O)c2cccs2)cc1O)Nc1nc2ccccc2s1,101% (inactive),100,101,91.4% (inactive),92.5,93.1,102% (inactive),98.5% (inactive),102% (inactive),98.1,104
CC(Oc1ccc(Br)cc1)C(=O)Nc1nc(-c2ccccn2)cs1 (stereo not drawn),104% (inactive),95.9,105,241% (active),184,258,117% (inactive),92.9% (inactive),98.3% (inactive),97.2,93.8
Cc1ccc(/C(N)=N/OC(=O)c2ccc(F)cc2)cc1,102% (inactive),102,99.2,128% (inactive),111,129,108% (inactive),76.8% (inactive),134% (inactive),121,133
COc1ccc(NC(=O)C2CCN(S(=O)(=O)c3ccc(OC)c(OC)c3)CC2)c(OC)c1,90.6% (inactive),92,89,99.5% (inactive),99.1,102,107% (inactive),100% (inactive),103% (inactive),97.4,105
COc1ccc(C(=O)Oc2ccc(/C=N/NC(=O)c3ccccc3OC)cc2[N+](=O)[O-])cc1,102% (inactive),103,101,87.2% (inactive),87.8,86.7,104% (inactive),101% (inactive),104% (inactive),104,100
COc1ccc(N2C(=O)C(Cl)=C(Nc3ccccc3O)C2=O)cc1,99.6% (inactive),98.8,100,102% (inactive),101,103,112% (inactive),98.8% (inactive),100% (inactive),95.6,99.3
